Screens (PubChem BioAssay)
H69AR inhibit: growth inhibitors of human H69AR lung tumor cells. H69AR lung tumor viability, ATP luminescence, 72 h; hits give low values. viability, % at 10 µM. actives 6% (n = 85,000). AID 598;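 active means viability at or below 40%; inactive means viability above 40%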;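 further: multidrug resistant small cell line overexpressing MRP-1 efflux transporter; 100% = mean luminescence of untreated control wells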
bCat KO growth: beta-catenin-lacking colon tumor cell growth suppression. HCT116 beta-catenin knockout viability, CellTiter-Glo, 60 h; hits give low values. viability, % at 10 µM. actives 1.5% (n = 140,000). AID 818;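 active means viability at or under a set limit, the compound median less 4 SD, cut at about 6% in these data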;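 further: 0% = Hyamine 1622 control at 20 µM and 100% = untreated cell control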
HUVEC prolif 384: inhibitors of human endothelial cell proliferation; HUVEC proliferation, CellTiter-Glo luminescence, 72 h; hits give low values; viability, % at 10 µM (by protocol); actives 1.1% (n = 86,000); AID 648;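 active means viability at or below 30%; inactive means viability above 30%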;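 further: 100% = median luminescence of DMSO-only cell control wells on each plate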
Fibroblast inh: blocks proliferation of human lung fibroblasts; LL 47 human lung fibroblast viability, ATP luminescence; hits give low values; viability, % at 10 µM; actives 1.1% (n = 85,000);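 active means viability at or below 50% in the single dose screen; inactive means viability above 50%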;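 further: compound exposure lasted 72 h before the ATP readout; 100% = median luminescence of untreated cell-only wells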
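Test system: LL 47 human lung fibroblasts / Incubation: 72 h compound exposure at 37 °C after overnight plating / Technique: luminescent ATP detection, CellTiter-Glo / Compound dosing: 0.1% DMSO in all compound wells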
Pyk2 oligo antag: Pyk2 (human) oligomerization antagonism; Q14289; Q293 cells, Pyk2 FERM NanoBiT luminescence; hits give low values; z-score (the deposit names both 25 µM and 10 µM); actives 0.83% (n = 99,000); AID 1347419;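 active means Z-score of -3 or lower, scaled per plate to the spread of control and sample wells; inactive means z-score above -3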;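 further: negative z-score means lost luminescence so less FERM oligomerization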
Target sequence (Q14289 whole entry, looked up): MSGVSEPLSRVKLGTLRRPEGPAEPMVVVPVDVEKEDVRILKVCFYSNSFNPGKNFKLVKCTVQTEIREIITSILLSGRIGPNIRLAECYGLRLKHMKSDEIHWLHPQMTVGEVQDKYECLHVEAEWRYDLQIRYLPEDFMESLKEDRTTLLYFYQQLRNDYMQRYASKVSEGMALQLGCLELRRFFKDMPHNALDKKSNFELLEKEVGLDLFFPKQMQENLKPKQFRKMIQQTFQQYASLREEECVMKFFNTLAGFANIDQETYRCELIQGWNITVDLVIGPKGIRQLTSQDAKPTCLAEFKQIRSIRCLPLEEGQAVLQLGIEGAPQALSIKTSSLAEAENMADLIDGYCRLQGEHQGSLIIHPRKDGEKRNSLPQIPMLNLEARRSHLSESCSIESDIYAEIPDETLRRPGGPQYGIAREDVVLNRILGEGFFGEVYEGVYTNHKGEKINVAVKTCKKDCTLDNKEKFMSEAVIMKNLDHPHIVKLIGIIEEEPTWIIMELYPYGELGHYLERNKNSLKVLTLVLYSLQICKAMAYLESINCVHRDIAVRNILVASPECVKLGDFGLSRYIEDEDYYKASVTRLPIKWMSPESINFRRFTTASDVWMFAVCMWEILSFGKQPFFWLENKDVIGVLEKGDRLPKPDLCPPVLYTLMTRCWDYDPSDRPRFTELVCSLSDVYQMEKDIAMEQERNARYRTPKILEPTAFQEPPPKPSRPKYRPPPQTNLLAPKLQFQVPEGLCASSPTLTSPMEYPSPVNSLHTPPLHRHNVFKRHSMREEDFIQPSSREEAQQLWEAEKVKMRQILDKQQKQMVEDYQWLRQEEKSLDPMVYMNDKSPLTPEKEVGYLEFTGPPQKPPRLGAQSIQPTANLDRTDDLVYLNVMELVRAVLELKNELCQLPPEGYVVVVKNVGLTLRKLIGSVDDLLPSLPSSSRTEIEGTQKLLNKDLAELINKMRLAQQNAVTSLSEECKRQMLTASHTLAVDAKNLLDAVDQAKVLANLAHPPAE
HCT116 PTEN-null: PTEN-deleted cell growth suppression; HCT116 PTEN-null viability, CellTiter-Glo, 60 h; hits give low values; viability, % at 10 µM; AID 827; actives 1.2% (n = 140,000);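 active means viability at or below a set limit, 4 SD under the median of all tested compounds, cut at about 3.7% in these data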;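 further: PTEN knockout HCT116 line with beta catenin targeted HCT116 as companion control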
* hit, by the source's call; / = not tested or not shown. This excerpt belongs to a sample that is enriched for hits.

SMILES	H69AR inhibit	bCat KO growth	HUVEC prolif 384	Fibroblast inh	Pyk2 oligo antag	HCT116 PTEN-null
COc1cc(C2c3c(-c4ccccc4)n[nH]c3C(=O)N2c2ccccc2)ccc1O (configuration not stated)	83	95	102	93	-3.1*	97
COc1ccc(CNc2nc(SCc3cc(=O)n4cc(Cl)ccc4n3)nc3ccccc23)cc1	/	64	/	/	0.54	62
CC(C)Cc1cc(C(=O)Nc2sc3c(c2C#N)CCC3)no1	67	90	100	104	/	100
COc1ccccc1-c1cc(-c2cc(Cl)ccc2O)n[nH]1	82	37	92	91	0.76	55
COc1ccc(C(=O)O/N=C(\N)Cc2ccc(Cl)c(Cl)c2)cc1OC	/	87	/	/	/	78
O=C(CN1CCOCC1)Nc1ncc(Cc2cccc3ccccc23)s1	/	90	/	/	-0.13	88
Cc1ccc(/C=C2\C(=O)Nc3ccccc32)o1	/	9	/	/	/	5
COc1ccccc1CCNCc1ccc(OC)c(OCc2ccccc2)c1	/	20	/	/	1.2	16
CC1(C)CC(=O)C2=C(C1)N(c1ccc(Cl)cc1)C(=O)C2(O)C(F)(F)F (configuration not stated)	/	83	/	/	/	87
O=C1CC(Sc2nnc(-c3ccccc3O)o2)C(=O)N1c1ccccc1 (configuration not stated)	1.7*	98	96	2.4*	-0.18	89
CC(C)Sc1nc(SCC(=O)NCc2ccco2)c2c3c(sc2n1)COC(C)(C)C3	34*	69	86	91	0.43	80
Clc1ncnc2scc(-c3ccc(Br)cc3)c12	/	90	/	/	/	90
COc1cc(NS(=O)(=O)c2ccc(C)cc2)c2ncccc2c1	4.0*	3.6*	19	9.1*	-2.5	2.3*
C=CCn1c(SCC(=O)Nc2ccc(C(=O)OC(C)C)cc2)nnc1-c1cccs1	25*	96	39	30*	-1.6	74
CCCOC(=O)c1ccc(Oc2cn[nH]c2-c2ccc(OCC)cc2O)cc1	2.7*	55	9.5*	96	-0.55	54
NNC(=O)c1cccc(O)c1	/	95	/	/	/	102
Cc1ccc(S(=O)(=O)NC2OC(=O)C(Cl)=C2Cl)cc1 (configuration not stated)	7.0*	90	81	97	0.49	89
CCOC(=O)c1cnc(-n2nc(C)cc2C)nc1N(CC)CC	36*	59	99	87	0.36	84
Cc1cc(C(=O)CSc2n[nH]c(-c3ccccc3F)n2)c(C)n1Cc1cccs1	103	83	85	98	0.89	94
CCSc1nnc(NC(=O)C2CCN(S(=O)(=O)c3c(C)c(C)cc(C)c3C)CC2)s1	/	91	/	/	/	97
COc1ccc(CC(=O)Nc2ccc(-c3nnc(-c4ccccc4)o3)cc2)cc1OC	78	93	92	97	-0.38	104
CC(C)(Oc1ccc(Cl)cc1)C(=O)N(Cc1ccccc1)c1ccccn1	/	68	/	/	/	62
O=C(NCc1ccc(Cl)cc1)c1ccc(-c2ccccc2C(F)(F)F)o1	/	101	/	/	/	102
CCOC(=O)CSc1nc2cc(OCC)ccc2cc1C#N	31*	92	63	102	0.39	87
Cc1nn2c(Nc3ccc(F)cc3)c3c(nc2c1-c1ccccc1)CCC3	/	93	/	/	/	80
SMILES	H69AR inhibit	bCat KO growth	HUVEC prolif 384	Fibroblast inh	Pyk2 oligo antag	HCT116 PTEN-null
Cc1cc(=O)c2n(Cc3ccccc3Cl)nc[n+]2[nH]1	82	96	94	102	1.4	92
O=C(c1nn(Cc2ccccc2)c(=O)c2ccccc12)N1CCN(C/C=C/c2ccccc2)CC1	31*	64	66	90	-0.91	51
CCOc1ccc(-n2c(C)nnc2SCC(=O)N(CC)CC)cc1	106	95	102	105	-1.9	103
COc1ccc(/C=C/C(=O)c2ccccc2)cc1COc1ccc(F)cc1	/	11	/	/	-0.62	9
Cn1c(CSc2nc3ccccc3s2)nnc1SCC(=O)NCc1cccnc1	81	91	95	94	0.4	87
CCOc1ccc(C(=O)C(CCC(CN(C)C)C(=O)c2ccc(OCC)cc2)CN(C)C)cc1 (configuration not stated)	/	1.1*	/	/	/	1.3*
CC(C)(C)C1CCC2(CC1)C(C#N)=C(SCC(=O)NC1CCCCC1)NC(=O)C2C#N (configuration not stated)	9.6*	72	44	82	-1.2	61
N#Cc1ccccc1CN1C(=O)S/C(=C/c2cccn2-c2ccc(C(=O)O)cc2)C1=O	/	100	/	/	-3.2*	97
Cc1ccc(NC(=O)c2cc(-c3cccs3)on2)cc1	95	100	106	110	0.48	100
O=S(=O)(/N=C(\Sc1ccc(Cl)cc1)c1ccccc1)c1ccccc1	39*	43	61	73	-0.09	68
Cc1ccc2c3c(c(SCC(=O)Nc4nonc4C)nc2c1)CCCC3	16*	93	76	88	0.84	100
O=C(/C=C/c1ccccc1)CC(O)(c1ccccc1)C(F)(F)C(F)F (configuration not stated)	1.3*	2.8*	5.3*	32*	-2.9	/
Cc1cc(N2CCCCC2)n2ncc(-c3ccccc3)c2n1	38*	76	81	87	-0.33	73
O=C(c1ccccc1)N1CCN(C(=S)NCc2ccc3c(c2)OCO3)CC1	/	90	/	/	/	97
CCOc1ccccc1NC(=O)CCSc1nc2n[nH]c(C)c2c(=N)n1-c1ccccc1Cl	6.5*	14	52	56	-1.3	15
Cc1nn(-c2ccccc2)c(OC(=O)c2cccs2)c1S(=O)(=O)c1ccccc1	/	105	/	/	0.44	105
COc1ccc(CCN=C(N)NS(=O)(=O)c2ccc3ccccc3c2)cc1	/	76	/	/	/	68
NC(=O)c1ccc(N=Cc2ccc([N+](=O)[O-])s2)cc1	/	1.6*	/	/	/	1.3*
Cc1nn(CC(=O)NCc2cc3ccccc3[nH]2)c(C)c1[N+](=O)[O-]	/	88	/	/	/	86
COc1ccc(-c2csc(N(CCCN(C)C)C(=O)c3cccs3)n2)cc1	22*	51	76	94	2.2	62
Cc1cc(C)n(CC(O)Cn2c3ccc(Cl)cc3c3cc(Cl)ccc32)c(=O)n1 (configuration not stated)	59	79	51	90	-1.4	81
Cc1cc(C(=O)Nc2sc3c(c2C#N)CCCC3)no1	27*	59	80	96	0.24	71
O=c1c(Cl)c(Cl)cnn1Cc1ccccc1Cl	/	1.7*	/	/	/	1.9*
O=C(N/N=C/c1ccc(Br)cc1)c1ccccc1-n1cccc1	21*	29	56	82	-0.99	29
CCOC(=O)C1=c2s/c(=C\c3cccnc3)c(=O)n2C(N)=C(C(=O)OC)C1c1cccnc1 (configuration not stated)	81	94	99	96	-0.62	100
